What was measured:
[1] = target: T1, Histone-lysine N-methyltransferase EHMT2 (Homo sapiens) (UniProt Q96KQ7); assay: Inhibition of human G9a (913 to 1193 residues) assessed as covalent modification by measuring G9a adduct formation at 50 uM incubated for 1 hr by mass spectrometry relative to control
T1 sequence (whole entry): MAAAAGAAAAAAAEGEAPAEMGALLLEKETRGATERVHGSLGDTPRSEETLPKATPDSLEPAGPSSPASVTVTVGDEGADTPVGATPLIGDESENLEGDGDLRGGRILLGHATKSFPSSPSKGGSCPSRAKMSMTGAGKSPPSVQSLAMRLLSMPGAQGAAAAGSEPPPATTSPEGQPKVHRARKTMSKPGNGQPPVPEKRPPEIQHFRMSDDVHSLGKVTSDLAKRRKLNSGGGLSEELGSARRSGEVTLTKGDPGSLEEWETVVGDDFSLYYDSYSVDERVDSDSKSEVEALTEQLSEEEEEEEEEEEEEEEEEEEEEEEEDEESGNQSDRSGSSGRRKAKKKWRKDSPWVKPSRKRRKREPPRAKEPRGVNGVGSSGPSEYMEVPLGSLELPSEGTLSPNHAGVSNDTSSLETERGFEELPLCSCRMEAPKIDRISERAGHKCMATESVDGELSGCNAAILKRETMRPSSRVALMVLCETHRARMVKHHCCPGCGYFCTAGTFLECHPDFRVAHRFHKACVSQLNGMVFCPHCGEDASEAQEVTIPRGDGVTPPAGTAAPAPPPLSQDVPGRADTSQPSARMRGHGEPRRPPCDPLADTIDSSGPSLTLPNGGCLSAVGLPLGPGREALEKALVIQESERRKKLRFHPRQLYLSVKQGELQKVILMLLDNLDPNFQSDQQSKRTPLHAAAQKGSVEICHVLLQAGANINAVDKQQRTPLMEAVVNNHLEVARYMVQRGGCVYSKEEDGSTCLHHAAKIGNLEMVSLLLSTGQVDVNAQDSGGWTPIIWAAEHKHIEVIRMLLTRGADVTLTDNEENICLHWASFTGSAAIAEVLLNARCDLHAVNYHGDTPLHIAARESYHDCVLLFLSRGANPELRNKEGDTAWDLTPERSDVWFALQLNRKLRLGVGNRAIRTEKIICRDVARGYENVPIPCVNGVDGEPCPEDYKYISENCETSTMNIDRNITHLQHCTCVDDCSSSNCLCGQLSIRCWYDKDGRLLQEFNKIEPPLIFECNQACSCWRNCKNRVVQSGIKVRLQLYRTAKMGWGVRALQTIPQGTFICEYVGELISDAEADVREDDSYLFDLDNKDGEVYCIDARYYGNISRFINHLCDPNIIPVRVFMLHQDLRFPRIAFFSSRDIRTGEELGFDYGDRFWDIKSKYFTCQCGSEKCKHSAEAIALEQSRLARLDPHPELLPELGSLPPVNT
In short: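 Purified G9a or GLP catalytic domain (5 μM) in 50 mM Tris-HCl pH 7.5, 150 mM NaCl incubated with 50 μM compound or DMSO at room temperature (1 h, or 30 and 60 min in time course); intact mass by ESI LC/MS-TOF; adduct % = adduct/(protein + adduct) × 100.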

[2] = target: T2, Histone-lysine N-methyltransferase EHMT2 (Homo sapiens, UniProt Q96KQ7); assay: Inhibition of human G9a (913 to 1193 residues) using H3 peptide substrate preincubated for 5 mins followed by SAM addition measured after 10 mins by SAHH-coupled biochemical assay
T2 sequence (Q96KQ7 whole entry): T1 sequence (whole entry)

[3] = target: T3, Histone-lysine N-methyltransferase EHMT1 (Homo sapiens, UniProt Q9H9B1); assay: Binding affinity to human GLP (982 to 1266 residues) assessed as dissociation constant measured after 1 hr by isothermal titration calorimetry method
T3 sequence (Q9H9B1 whole entry): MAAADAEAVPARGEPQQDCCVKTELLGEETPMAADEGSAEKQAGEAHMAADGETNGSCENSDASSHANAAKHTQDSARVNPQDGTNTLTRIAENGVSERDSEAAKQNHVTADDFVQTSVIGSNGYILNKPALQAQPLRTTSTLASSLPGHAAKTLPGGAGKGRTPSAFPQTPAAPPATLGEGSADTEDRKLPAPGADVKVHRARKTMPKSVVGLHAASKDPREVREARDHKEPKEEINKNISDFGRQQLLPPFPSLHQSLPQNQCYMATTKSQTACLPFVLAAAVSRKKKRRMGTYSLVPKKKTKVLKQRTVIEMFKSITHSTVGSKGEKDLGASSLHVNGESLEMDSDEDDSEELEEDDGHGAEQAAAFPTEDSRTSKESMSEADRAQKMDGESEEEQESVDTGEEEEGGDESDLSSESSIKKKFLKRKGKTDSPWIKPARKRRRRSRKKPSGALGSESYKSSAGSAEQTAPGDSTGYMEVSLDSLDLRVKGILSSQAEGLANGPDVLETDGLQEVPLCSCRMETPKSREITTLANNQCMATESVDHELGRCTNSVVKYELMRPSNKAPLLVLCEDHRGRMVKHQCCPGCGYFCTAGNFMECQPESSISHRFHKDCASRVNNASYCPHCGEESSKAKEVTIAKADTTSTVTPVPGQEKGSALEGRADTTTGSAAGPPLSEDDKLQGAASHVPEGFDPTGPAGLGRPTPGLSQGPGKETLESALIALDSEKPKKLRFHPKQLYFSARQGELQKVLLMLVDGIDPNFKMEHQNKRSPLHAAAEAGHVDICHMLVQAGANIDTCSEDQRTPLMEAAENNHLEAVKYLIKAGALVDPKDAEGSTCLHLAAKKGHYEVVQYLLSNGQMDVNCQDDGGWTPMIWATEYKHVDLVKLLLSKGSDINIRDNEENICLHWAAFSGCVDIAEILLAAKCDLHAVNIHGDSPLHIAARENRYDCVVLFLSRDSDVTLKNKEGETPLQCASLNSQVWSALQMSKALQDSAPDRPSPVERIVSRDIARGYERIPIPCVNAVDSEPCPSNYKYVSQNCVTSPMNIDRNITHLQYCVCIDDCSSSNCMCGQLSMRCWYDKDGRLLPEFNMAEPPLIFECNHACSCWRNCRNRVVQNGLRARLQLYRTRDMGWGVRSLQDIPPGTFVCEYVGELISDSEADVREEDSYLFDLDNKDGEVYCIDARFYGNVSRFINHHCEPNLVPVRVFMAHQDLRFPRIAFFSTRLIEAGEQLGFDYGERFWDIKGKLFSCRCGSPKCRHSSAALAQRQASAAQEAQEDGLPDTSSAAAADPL
In short: (§1)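 ITC at 25 °C in 50 mM Tris-HCl pH 7.5, 150 mM NaCl, 1% DMSO; 500 μM compound in syringe titrated into 50 μM G9a or GLP catalytic domain in cell (initial 0.4 μL injection then 13 injections), stirring 750 rpm; run time about 50 min; single binding site fit; mean ± SD of two independent measurements.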

[4] = target: T2, Histone-lysine N-methyltransferase EHMT2; assay: Binding affinity to human G9a (913 to 1193 residues) assessed as dissociation constant measured after 1 hr by isothermal titration calorimetry method; in short: as §1
[5] = target: T3, Histone-lysine N-methyltransferase EHMT1; assay: Inhibition of human GLP (982 to 1266 residues) using H3 peptide substrate preincubated for 5 mins followed by SAM addition measured after 10 mins by SAHH-coupled biochemical assay

| inhibition [1] | IC50 [2] | Kd [3] | Kd [4] | IC50 [5] | SMILES |
| --- | --- | --- | --- | --- | --- |
| 40% | – | – | – | – | C=CC(=O)Nc1nc(NC2CCN(C(C)C)CC2)c2cc(OC)c(OCCCN3CCCC3)cc2n1 |
| – | 211 nM | 16 nM | 48 nM | 151 nM | CCC(=O)Nc1cc(NC2CCN(C(C)C)CC2)c2cc(OC)c(OCCCN3CCCC3)cc2n1 |

From ChEMBL document CHEMBL5126600, “Discovery of the First-in-Class G9a/GLP Covalent Inhibitors” (J Med Chem, 2022)
